Data set [1] has as its system Klebsiella pneumoniae. Kind of data set: Antibacterial activity against Klebsiella pneumoniae ATCC 13883 after 18 hrs by 2 fold serial dilution method. The format is functional. The conditions noted are these: ATCC 13883, 18 h. In a few lines: (§1)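 Overnight cultures in nutrient or Mueller Hinton broth at 37 °C with shaking, diluted 50-fold into fresh MHB and grown 1.5–3 h to mid-log. Inoculum 5×10^5 CFU/mL in 2-fold serial dilutions, final range 32 to 0.015 μg/mL. MIC read visually after 18 h at 37 °C as the lowest concentration with no visible growth.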

Data set [2] can be described thus: Cytotoxicity against human HepG2 cells after 24 hrs by resazurin assay. The format is cell-based. The conditions noted are these: HepG2 cells. (The colour change of resazurin is a common sign of viable cells or microbes.)
The subject of data set [3] is Klebsiella pneumoniae. The data set can be described thus: Antibacterial activity against clinical isolate carbapenem and polymyxin resistant Klebsiella pneumoniae Koprana 100650661:1 after 18 hrs by 2 fold serial dilution method. The conditions noted are these: Koprana 100650661:1, 18 h. In kind it is functional. The method in brief: (§2)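 Polymyxin-resistant clinical isolates were grown overnight at 37 °C in NB or MHB with shaking, diluted 50-fold in MHB and grown 1.5–3 h to mid-log phase. The inoculum was 5×10^5 CFU/mL. Compounds were 2-fold broth serial dilutions, final 32 to 0.015 μg/mL; the polymyxin controls ran 128–0.06 μg/mL. The MIC was the lowest concentration with no visible growth after 18 h at 37 °C.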

Data set [4] relates to Acinetobacter baumannii. The data set can be described thus: Antibacterial activity against clinical isolate carbapenem and polymyxin resistant Acinetobacter baumannii Ptyela 100734512:2 after 18 hrs by 2 fold serial dilution method. In kind it is functional. The conditions noted are these: Ptyela 100734512:2, 18 h. In a few lines:
as §2

The next data set concerns Staphylococcus aureus. The data set can be described thus: microbe, parasite or virus in culture. The conditions noted are these: ATCC 25923, 18 h.
Data set [5] deals with Klebsiella pneumoniae. The data set can be described thus: Antibacterial activity against clinical isolate carbapenem and polymyxin resistant Klebsiella pneumoniae 138-16357-20362 after 18 hrs by 2 fold serial dilution method. In kind it is functional. The conditions noted are these: 138-16357-20362, 18 h. In a few lines: as §2
Data set [6] has as its system Acinetobacter baumannii. The data set can be described thus: Antibacterial activity against Acinetobacter baumannii ATCC 19606 after 18 hrs by 2 fold serial dilution method. The format is functional. The conditions noted are these: ATCC 19606, 18 h. In a few lines: as §1
In data set [7] the test system is Klebsiella pneumoniae. Kind of data set: Antibacterial activity against multidrug resistant Klebsiella pneumoniae ATCC 700603 after 18 hrs by 2 fold serial dilution method. In kind it is functional. The conditions noted are these: Klebsiella pneumoniae, 700603, 18 h. In a few lines: (§3)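 Overnight cultures at 37 °C in nutrient or Mueller Hinton broth with shaking were diluted 50-fold in MHB and grown 1.5–3 h to mid-log phase. The inoculum was 5×10^5 CFU/mL in MHB. Compounds were 2-fold serially diluted, final 32 to 0.015 μg/mL. After 18 h at 37 °C, the MIC was read visually as the lowest concentration with no visible growth.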

For data set [8], the system named is Pseudomonas aeruginosa. The data set can be described thus: Antibacterial activity against Pseudomonas aeruginosa ATCC 27853 after 18 hrs by 2 fold serial dilution method. The conditions noted are these: ATCC 27853, 18 h. In kind it is functional. In a few lines:
as §1

Data set [9] relates to Klebsiella pneumoniae. The data set can be described thus: Antibacterial activity against Klebsiella pneumoniae ATCC BAA-2146 expressing NDM-1 after 18 hrs by 2 fold serial dilution method. The conditions noted are these: ATCC BAA-2146, 18 h. The format is functional. In a few lines: as §3
Data set [10] deals with Pseudomonas aeruginosa. Kind of data set: Antibacterial activity against clinical isolate polymyxin resistant Pseudomonas aeruginosa FADDI-PA070 after 18 hrs by 2 fold serial dilution method. In kind it is functional. The conditions noted are these: FADDI-PA070, 18 h. In a few lines:
as §2

For data set [11], the system named is Pseudomonas aeruginosa. Kind of data set: Antibacterial activity against clinical isolate polymyxin resistant Pseudomonas aeruginosa PA9704 after 18 hrs by 2 fold serial dilution method. The conditions noted are these: PA9704, 18 h. In kind it is functional. In a few lines: as §2
A further data set concerns Escherichia coli. The data set can be described thus: Antibacterial activity against Escherichia coli ATCC 25922 after 18 hrs by 2 fold serial dilution method. In kind it is functional. The conditions noted are these: ATCC 25922, 18 h. In a few lines: as §1

The CC50 is the concentration at which the toxic effect on the cells reaches its halfway point. Lower therefore signals harm at low concentration.

In brackets after ≈: the same amount, converted by molar mass. Bridge positions count the residues as written; N and C are the ends. Square brackets hold non-standard residues; d marks the D form. Peptide text beside a SMILES is read from it. * marks the point of attachment. dBip = N[C@H](Cc1ccc(-c2ccccc2)cc1)C(=O)O; Gly(octyl) = CCCCCCCC[C@H](N)C(=O)O; dDab = NCC[C@@H](N)C(=O)O; Octanoyl = CCCCCCCC(=O)*; Dab = NCC[C@H](N)C(=O)O

For the compound `CCCCCCCC(=O)N[C@H](CCN)C(=O)N[C@H](C(=O)NCC(=O)N[C@H]1CCNC(=O)[C@H]([C@@H](C)O)NC(=O)[C@H](CCN)NC(=O)[C@H](CCN)NC(=O)[C@H](CC(C)C)NC(=O)[C@@H](Cc2ccccc2)NC(=O)[C@H](CCN)NC1=O)[C@@H](C)O` (Octanoyl-[dDab]TG[Dab][Dab][dF]L[Dab][Dab]T; lactam 4-C), the MIC against Klebsiella pneumoniae [1] was more than 32 µg/mL; in the data set on Klebsiella pneumoniae [3], more than 32 µg/mL; in the data set with Acinetobacter baumannii [4] it was more than 32 µg/mL; against Staphylococcus aureus it was more than 64 µg/mL; in the data set on Klebsiella pneumoniae [5] it was more than 32 µg/mL; with Acinetobacter baumannii [6], more than 64 µg/mL. For the same compound, the MIC with Klebsiella pneumoniae [7] is 8 µg/mL (≈ 6.98 µM); against Pseudomonas aeruginosa [8], 16 µg/mL (≈ 14 µM); in the data set on Klebsiella pneumoniae [9], 32 µg/mL (≈ 27.9 µM); against Pseudomonas aeruginosa [10], more than 32 µg/mL; in the data set with Pseudomonas aeruginosa [11] it was more than 32 µg/mL; against Escherichia coli, more than 32 µg/mL. In data set [2], this compound registered a CC50 at 24 h of more than 300 µM.
With `CCCCCCCC(=O)N[C@@H](CCN)C(=O)N[C@H](C(=O)N[C@@H](CCN)C(=O)N[C@H]1CCNC(=O)[C@H]([C@@H](C)O)NC(=O)[C@H](CCCNC(=N)N)NC(=O)[C@H](CCN)NC(=O)[C@H](CC(C)C)NC(=O)[C@@H](Cc2ccccc2)NC(=O)[C@H](CCN)NC1=O)[C@@H](C)O` (Octanoyl-[Dab]T[Dab][Dab][Dab][dF]L[Dab]RT; lactam 4-C), the MIC is more than 32 µg/mL against Klebsiella pneumoniae [1]; more than 32 µg/mL in the data set on Klebsiella pneumoniae [3]; more than 32 µg/mL against Acinetobacter baumannii [4]; more than 32 µg/mL in the data set on Staphylococcus aureus; more than 32 µg/mL in the data set on Klebsiella pneumoniae [5]; 32 µg/mL (≈ 25.7 µM) in the data set on Acinetobacter baumannii [6]. Moreover, the MIC against Klebsiella pneumoniae [7] is 8 µg/mL (≈ 6.42 µM); against Pseudomonas aeruginosa [8], 1 µg/mL (≈ 0.803 µM); against Klebsiella pneumoniae [9], 4 µg/mL (≈ 3.21 µM); in the data set with Pseudomonas aeruginosa [10], more than 32 µg/mL; against Pseudomonas aeruginosa [11], more than 32 µg/mL; in the data set on Escherichia coli, 16 µg/mL (≈ 12.8 µM). This compound yielded a CC50 at 24 h in data set [2] of more than 300 µM.
Turning to `CCCCCCCC(=O)N[C@@H](CCN)C(=O)N[C@H](C(=O)N[C@@H](CCN)C(=O)N[C@H]1CCNC(=O)[C@H]([C@@H](C)O)NC(=O)[C@H](CCN)NC(=O)[C@H](CCN)NC(=O)[C@H](CC(C)C)NC(=O)[C@@H](Cc2ccc(-c3ccccc3)cc2)NC(=O)[C@H](CCN)NC1=O)[C@@H](C)O` (Octanoyl-[Dab]T[Dab][Dab][Dab][dBip]L[Dab][Dab]T; lactam 4-C), the MIC worked out at 4 µg/mL (≈ 3.16 µM) against Klebsiella pneumoniae [1]; 32 µg/mL (≈ 25.3 µM) with Klebsiella pneumoniae [3]; 8 µg/mL (≈ 6.32 µM) in the data set on Acinetobacter baumannii [4]; 8 µg/mL (≈ 6.32 µM) in the data set with Staphylococcus aureus; 32 µg/mL (≈ 25.3 µM) against Klebsiella pneumoniae [5]; 0.5 µg/mL (≈ 0.395 µM) with Acinetobacter baumannii [6]. The MIC in the data set on Klebsiella pneumoniae [7] came to 2 µg/mL (≈ 1.58 µM); in the data set with Pseudomonas aeruginosa [8], 1 µg/mL (≈ 0.79 µM); against Klebsiella pneumoniae [9] it was 1 µg/mL (≈ 0.79 µM); against Pseudomonas aeruginosa [10] it was 16 µg/mL (≈ 12.6 µM); in the data set with Pseudomonas aeruginosa [11], 16 µg/mL (≈ 12.6 µM); in the data set on Escherichia coli, 1 µg/mL (≈ 0.79 µM). Moreover, in data set [2], the CC50 at 24 h is 119 µM.
In the case of `CCCCCCCC(=O)N[C@@H](CCN)C(=O)N[C@H](C(=O)N[C@@H](CCN)C(=O)N[C@H]1CCNC(=O)[C@H]([C@@H](C)O)NC(=O)[C@H](CCN)NC(=O)[C@H](Cc2ccc(N)cc2)NC(=O)[C@H](CC(C)C)NC(=O)[C@@H](Cc2ccccc2)NC(=O)[C@H](CCN)NC1=O)[C@@H](C)O`, the MIC is 8 µg/mL (≈ 6.39 µM) in the data set with Klebsiella pneumoniae [1]; more than 32 µg/mL with Klebsiella pneumoniae [3]; more than 32 µg/mL with Acinetobacter baumannii [4]; more than 32 µg/mL with Staphylococcus aureus; more than 32 µg/mL in the data set on Klebsiella pneumoniae [5]; 4 µg/mL (≈ 3.2 µM) in the data set with Acinetobacter baumannii [6]. Further, the MIC in the data set with Klebsiella pneumoniae [7] is 1 µg/mL (≈ 0.799 µM); against Pseudomonas aeruginosa [8], 8 µg/mL (≈ 6.39 µM); against Klebsiella pneumoniae [9] it was 2 µg/mL (≈ 1.6 µM); with Pseudomonas aeruginosa [10], 32 µg/mL (≈ 25.6 µM); in the data set with Pseudomonas aeruginosa [11] it was more than 32 µg/mL; in the data set on Escherichia coli it was 0.5 µg/mL (≈ 0.4 µM).
On to `CCCCCCCC[C@@H]1NC(=O)[C@@H](Cc2ccccc2)NC(=O)[C@H](CCN)NC(=O)[C@@H](NC(=O)[C@H](CCN)NC(=O)[C@@H](NC(=O)[C@H](CCN)NC(=O)CCCCCCC)[C@@H](C)O)CCNC(=O)[C@H]([C@@H](C)O)NC(=O)[C@H](CCN)NC(=O)[C@H](CCN)NC1=O` (Octanoyl-[Dab]T[Dab][Dab][Dab][dF][Gly(octyl)][Dab][Dab]T; lactam 4-C), for which the MIC against Klebsiella pneumoniae [1] amounted to 4 µg/mL (≈ 3.21 µM); in the data set with Acinetobacter baumannii [6], 2 µg/mL (≈ 1.61 µM); against Pseudomonas aeruginosa [8] it was 1 µg/mL (≈ 0.803 µM).

The values are drawn from ChEMBL document CHEMBL3774373, “Activity and Predicted Nephrotoxicity of Synthetic Antibiotics Based on Polymyxin B” (J Med Chem, 2016).
